For this experiment, the system named is HepG2. The experiment can be described thus: Compound was tested in vitro for up-regulation of low density lipoprotein (LDL) receptor in human hepatocytes (HepG2 cells) at a concentration 3 uM. The format is functional. The method, boiled down: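 HepG2 cells (passage ≤10, DMEM with FCS, 5% CO2, 37 °C) plated at 10 000 cells/well and grown 3 days to 80% confluence. Compound at 3 µM added in DMEM with 1% BSA for 24 h. Cell-surface LDL receptors measured by fluorescence immunoassay: MAC-C7 antibody, then alkaline phosphatase-conjugated anti-mouse IgG, substrate ATTAPHOS. Cell number read by propidium iodide. Five replicates, mean % increase.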
As to `COc1ccc(NC(=O)CCC2CCCCC2)cc1NC(=O)c1ccc(OC(C)=O)cc1`, the Activity is recorded as -13%.
To `Cc1ccc(NC(=O)CCN2CCCCC2)cc1NC(=O)c1ccc(O)cc1` belongs -2%; to `Cc1ccc(NC(=O)CCC2CCCCC2)cc1NC(=O)c1ccc(N)cc1`, 58%.
For `CC(=O)Oc1ccc(C(=O)Nc2cc(NC(=O)CCC3CCCCC3)ccc2C)cc1` the value was 82%.
To `COC(=O)c1ccc(C(=O)Nc2cc(NC(=O)CCC3CCCCC3)ccc2C)cc1` belongs 3%; to `Cc1ccc(NC(=O)CCC2CCCCC2)cc1NC(=O)c1ccc2c(c1)OCO2`, 111%; to `Cc1ccc(NC(=O)CCC2CCCCC2)cc1NC(=O)c1ccccc1O`, 0%.
Consider `Cc1ccc(NC(=O)CCC2CCCCC2)cc1NC(=O)c1ccncc1`, for which the Activity is -5%.
To `Cc1ccc(NC(=O)CCC2CCCCC2)cc1NC(=O)c1cccnc1` belongs 83%.
Turning to `CCCCCCCCC(=O)Nc1ccc(C)c(NC(=O)c2ccc(O)cc2)c1`, the Activity is listed as -10%.
For `Cc1ccc(NC(=O)NCC2CCCCC2)cc1NC(=O)c1ccc(O)cc1` the value was 10%; for `Cc1ccc2[nH]c(-c3cc(NC(=O)CCC4CCCCC4)ccc3C)nc2c1`, 91%.
Turning to `Cc1ccc(NC(=O)CCC2CCCCC2)cc1-c1nc2cc(O)ccc2[nH]1`, the Activity is reported as 134%.
To `Cc1ccc(NC(=O)CCC2CCCCC2)cc1C(=O)Nc1ccc(O)cc1` belongs 60%; to `Cc1ccc(NC(=O)OCC2CCCCC2)cc1NC(=O)c1ccc(O)cc1`, 16%; to `CC(=O)Oc1ccc(C(=O)Nc2cccc(NC(=O)CCC3CCCCC3)c2)cc1`, 6%.
For `Cc1ccc(NC(=O)CCC2CCCCC2)cc1NC(=O)c1cc[n+]([O-])cc1` the value was 7%; for `CC[C@H](C)C(=O)O[C@H]1C[C@@H](C)C=C2C=C[C@H](C)[C@H](CC[C@@H]3C[C@@H](O)CC(=O)O3)[C@H]21` [LOVASTATIN], 70%; for `Cc1ccc(NC(=O)CCC2CCCC2)cc1NC(=O)c1ccc(O)cc1`, 25%.
As to `O=C(CCC1CCCCC1)Nc1ccc(F)c(NC(=O)c2ccc(O)cc2)c1`, the Activity is 12%.
To `Cc1ccc(NC(=O)CCC2CCCCC2)cc1/C=C(\C#N)c1ccc(O)cc1` belongs 21%.
Regarding `Cc1ccc(NC(=O)CCC2CCCCC2)cc1/C=C(\C#N)c1ccc2c(c1)OCO2`, the Activity is 108%.
As to `Cc1ccc(NC(=O)CCC2CCCCC2)cc1NCc1ccc(O)cc1`, the Activity is -11%.
For `Cc1ccc(NC(=O)CCC2CCCCC2)cc1NC(=O)c1ccc(CO)cc1` the value was 44%; for `Cc1ccc(NC(=O)CCC2CCCCC2)cc1NC(=O)C1CCCCC1`, 0%; for `Cc1ccc(C(=O)CCCC2CCCCC2)cc1NC(=O)c1cccnc1`, 111%.
Take `CC(=O)Oc1ccc(C(=O)Nc2cc(NC(=O)COC3CCCCC3)ccc2C)cc1`: the Activity is listed as 17%.
As to `O=C(CCC1CCCCC1)Nc1ccc(Cl)c(NC(=O)c2ccc(O)cc2)c1`, the Activity is reported as 8%.
To `O=C(CCC1CCCCC1)Nc1ccc(O)c(NC(=O)c2ccc(O)cc2)c1` belongs -3%.
To `Cc1ccc(C(=O)NCCC2CCCCC2)cc1NC(=O)c1ccc(O)cc1` belongs 75%.
With `Cc1ccc(NC(=O)CCC2CCCCC2)cc1NC(=O)c1ccc(O)cc1`, the Activity is listed as 80%.
For the molecule `O=C(CCC1CCCCC1)Nc1ccc(Br)c(NC(=O)c2ccc(O)cc2)c1`, the Activity was determined as 6%.
To `Cc1ccc(NC(=O)CCC2CCCCC2)cc1NC(=O)c1ccc([N+](=O)[O-])cc1` belongs 11%; to `Cc1ccc(NC(=O)CCC2CCCCC2)cc1/C=C(\C#N)c1cccnc1`, 126%.
Take `Cc1ccc(NC(=O)CCC2CCCCC2)cc1NC(=O)c1cccc(O)c1`: the Activity is on record as 59%.
For `Cc1ccc(NC(=O)CCC2CCCCC2)cc1-c1nc2ccccc2[nH]1` the value was 45%; for `Cc1ccc(NC(=O)CC2CCCCC2)cc1NC(=O)c1ccc(O)cc1`, 3%; for `Cc1ccc(C(=O)CCCC2CCCCC2)cc1NC(=O)c1ccc(O)cc1`, 10%.
For `Cc1ccc(NC(=O)CCC2CCCCC2)cc1NC(=O)c1ccccc1`, the Activity is given as 50%.
Take `Cc1ccc(NC(=O)CCCC2CCCCC2)cc1NC(=O)c1ccc(O)cc1`: the Activity was found to be 32%.
For the molecule `Cc1ccc(NC(=O)CCc2ccccc2)cc1NC(=O)c1ccc(O)cc1`, the Activity is -20%.

For the origin of these results see ChEMBL document CHEMBL1129612, “New low-density lipoprotein receptor upregulators acting via a novel mechanism” (J Med Chem, 1996).
